{"source": "PubChem BioAssay AID623976", "about": "(Vanderbilt High Throughput Screening Facility, 2012)", "target": "G protein-activated inward rectifier potassium channel 4 (Homo sapiens) + G protein-activated inward rectifier potassium channel 1 (Homo sapiens) (UniProt P48544+P48549)", "sequence (P48544 whole entry, looked up)": "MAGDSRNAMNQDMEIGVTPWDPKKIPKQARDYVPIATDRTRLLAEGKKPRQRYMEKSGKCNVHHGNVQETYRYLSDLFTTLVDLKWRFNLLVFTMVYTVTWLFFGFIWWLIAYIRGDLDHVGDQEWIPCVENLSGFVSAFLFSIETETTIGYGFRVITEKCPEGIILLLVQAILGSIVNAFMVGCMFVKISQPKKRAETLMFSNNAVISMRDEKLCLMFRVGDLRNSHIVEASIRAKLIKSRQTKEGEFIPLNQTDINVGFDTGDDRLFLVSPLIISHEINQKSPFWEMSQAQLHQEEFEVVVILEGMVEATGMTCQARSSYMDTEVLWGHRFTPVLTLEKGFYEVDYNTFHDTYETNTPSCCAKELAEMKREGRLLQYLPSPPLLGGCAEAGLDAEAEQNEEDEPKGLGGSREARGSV", "sequence (P48549 whole entry, looked up)": "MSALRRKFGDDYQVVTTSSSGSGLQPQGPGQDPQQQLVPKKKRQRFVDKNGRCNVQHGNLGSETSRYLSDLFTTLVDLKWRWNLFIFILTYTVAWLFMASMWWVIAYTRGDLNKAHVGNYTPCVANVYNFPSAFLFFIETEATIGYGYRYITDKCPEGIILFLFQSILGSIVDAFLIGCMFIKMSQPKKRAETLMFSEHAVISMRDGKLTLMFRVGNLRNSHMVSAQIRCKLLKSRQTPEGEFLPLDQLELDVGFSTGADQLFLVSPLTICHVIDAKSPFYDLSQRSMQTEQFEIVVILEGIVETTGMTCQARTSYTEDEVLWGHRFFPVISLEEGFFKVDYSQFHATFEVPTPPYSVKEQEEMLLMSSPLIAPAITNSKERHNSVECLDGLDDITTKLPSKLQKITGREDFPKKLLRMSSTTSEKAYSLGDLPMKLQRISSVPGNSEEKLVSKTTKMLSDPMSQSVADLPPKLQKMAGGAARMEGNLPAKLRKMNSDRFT", "assay": "GIRK1/4 channel activators by electrophysiology, confirmation, HEK-293 hGIRK1/4, whole-cell patch clamp (AID 623976)", "settings": "HEK-293 hGIRK1/4, whole-cell patch clamp Ba2+-sensitive current", "how_it_was_run": "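Assay system: HEK-293 cells stably expressing human GIRK1/4 channels. Buffer or medium: 20K external solution, KCl pipette solution. Dosing: compound tested at multiple concentrations. Schedule: recording 24-72 h post-plating. Measured by: whole-cell voltage clamp at -70 mV, 2 mM BaCl2-sensitive current.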"}
{"smiles": "Cc1cc(NC(=O)Nc2ccc(F)c(F)c2)n(-c2ccccc2)n1", "values": [{"measurement": "EC50", "value": 1.59, "unit": "µM"}]}
